The values that follow come from ChEMBL document CHEMBL4834420, “Projected Dose Optimization of Amino- and Hydroxypyrrolidine Purine PI3Kδ Immunomodulators” (J Med Chem, 2021).

Calls of active or inactive are those of the source.

Data set [1] in a line: Oral bioavailability in Wistar Han rat. Format: ADME, organism-based. The settings on record: in vivo.
Data set [2] deals with Sodium channel protein type 5 subunit alpha (Homo sapiens, UniProt Q14524). The data set is described as follows: Inhibition of Nav1.5 (unknown origin).
Data set [3] addresses T1, Phosphatidylinositol 4,5-bisphosphate 3-kinase catalytic subunit delta isoform (Mus musculus) (UniProt O35904).
T1 sequence (whole entry): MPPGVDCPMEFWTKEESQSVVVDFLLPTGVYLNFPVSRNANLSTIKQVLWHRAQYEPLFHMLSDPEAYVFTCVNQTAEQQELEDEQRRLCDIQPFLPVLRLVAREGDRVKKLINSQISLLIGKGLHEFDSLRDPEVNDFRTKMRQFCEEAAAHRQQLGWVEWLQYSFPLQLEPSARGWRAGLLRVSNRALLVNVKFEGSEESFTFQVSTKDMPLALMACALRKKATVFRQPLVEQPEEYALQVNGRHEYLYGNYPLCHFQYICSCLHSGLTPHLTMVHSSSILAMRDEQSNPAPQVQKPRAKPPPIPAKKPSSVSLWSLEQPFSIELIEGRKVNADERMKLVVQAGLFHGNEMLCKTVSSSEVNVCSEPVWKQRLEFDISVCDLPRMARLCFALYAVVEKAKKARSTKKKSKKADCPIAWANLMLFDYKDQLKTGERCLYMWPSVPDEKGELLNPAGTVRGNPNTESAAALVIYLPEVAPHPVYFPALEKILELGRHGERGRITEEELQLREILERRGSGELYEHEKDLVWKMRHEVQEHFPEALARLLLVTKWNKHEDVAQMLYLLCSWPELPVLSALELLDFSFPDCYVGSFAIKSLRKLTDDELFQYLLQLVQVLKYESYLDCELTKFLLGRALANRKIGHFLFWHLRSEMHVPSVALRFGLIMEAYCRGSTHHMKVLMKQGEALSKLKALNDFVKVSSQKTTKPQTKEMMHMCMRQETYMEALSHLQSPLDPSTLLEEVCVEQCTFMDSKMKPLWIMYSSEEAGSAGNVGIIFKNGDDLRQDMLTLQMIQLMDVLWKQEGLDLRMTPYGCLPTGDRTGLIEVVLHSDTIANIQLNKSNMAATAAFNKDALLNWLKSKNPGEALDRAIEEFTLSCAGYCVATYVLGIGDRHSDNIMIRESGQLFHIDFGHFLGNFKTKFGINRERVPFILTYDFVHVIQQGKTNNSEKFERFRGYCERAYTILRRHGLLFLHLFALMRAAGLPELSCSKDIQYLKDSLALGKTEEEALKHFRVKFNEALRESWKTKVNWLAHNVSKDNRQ
The data set is described as follows: Inhibition of PI3Kdelta in Foxp3-GFP C57BL/6 mouse assessed as reduction in Treg population administered upto 7 days. The settings on record: dose 30-100 mg/kg, time day <=7. Summed up:
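C57BL/6 Foxp3-GFP reporter mice were dosed at 30 and 100 mg/kg/day for up to 7 days. Treg population was monitored by bioluminescence imaging 10 min after ip injection of 3 mg luciferin. Radiance was quantified as photons/s/cm²/steradian. Diphtheria toxin served as a positive control.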

Data set [4] in a line: Plasma protein binding in Brown Norway rat at 10 mg/kg, po. Format: ADME, organism-based. Conditions: read-out: PPB (converted).
Data set [5] addresses ATP-dependent translocase ABCB1 (Homo sapiens, UniProt P08183). The data set is described as follows: Inhibition of PGP (unknown origin).
Data set [6] can be described thus: Volume of distribution in C57BL/6 mouse. Format: ADME. Conditions: in vivo.
Data set [7] is described as follows: Unbound volume of distribution in Wistar Han rat. It counts as ADME. The settings on record: in vivo.
Data set [8] in a line: Protein binding in Wistar Han rat plasma. The settings on record: read-out: PPB (converted). Format: ADME, cell-free.
The next data set concerns the target Cytochrome P450 3A4 (Homo sapiens, UniProt P08684). The data set is described as follows: Inhibition of CYP3A4 (unknown origin). Format: ADME.
A short description of data set [9]: Oral bioavailability in Beagle dog. Format: ADME, organism-based, Canis lupus familiaris. The settings on record: in vivo.
Data set [10] in a line: Inhibition of dog PI3Kdelta. Also noted: species or system Canis lupus familiaris.
Data set [11] is described as follows: Plasma clearance in Wistar Han rat at 0.5 mg/kg, iv or 1 mg/kg, po. It counts as ADME, organism-based.
The target in a further data set is T2, Cytochrome P450 2B6 (Homo sapiens, UniProt P20813).
T2 sequence (P20813 whole entry): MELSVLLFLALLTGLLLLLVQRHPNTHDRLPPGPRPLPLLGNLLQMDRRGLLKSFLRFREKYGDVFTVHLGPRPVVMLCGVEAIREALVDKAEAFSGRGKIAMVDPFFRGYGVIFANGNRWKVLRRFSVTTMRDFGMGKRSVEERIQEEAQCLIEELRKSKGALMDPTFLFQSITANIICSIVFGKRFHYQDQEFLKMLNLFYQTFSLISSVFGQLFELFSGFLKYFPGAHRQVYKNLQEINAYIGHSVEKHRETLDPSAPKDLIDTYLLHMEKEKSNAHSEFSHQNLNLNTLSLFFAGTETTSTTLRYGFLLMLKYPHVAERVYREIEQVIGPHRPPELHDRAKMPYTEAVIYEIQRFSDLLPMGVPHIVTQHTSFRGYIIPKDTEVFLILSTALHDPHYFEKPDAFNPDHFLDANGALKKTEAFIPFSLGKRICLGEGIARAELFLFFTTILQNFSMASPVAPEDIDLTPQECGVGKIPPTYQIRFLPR
The data set is described as follows: Inhibition of CYP2B6 (unknown origin). Format: ADME.

Data set [12] is described as follows: Intrinsic clearance in Wistar Han rat at 0.5 mg/kg, iv or 1 mg/kg, po. Format: ADME, organism-based. The settings on record: in vivo.
The nature of data set [13]: Half-life in Wistar Han rat. The settings on record: in vivo. Format: ADME.
Data set [14] is described as follows: Unbound volume of distribution in Beagle dog. Format: ADME, Canis lupus familiaris. The settings on record: in vivo.
The nature of data set [15]: Plasma clearance in C57BL/6 mouse at 1 mg/kg, iv or 3 mg/kg, po. It counts as ADME, organism-based.
Data set [16] in a line: Unbound trough plasma concentration Brown Norway rat at 30 mg/kg, po. It counts as ADME, organism-based. Conditions: in vivo.
In the next data set the test system is Rattus norvegicus. Put plainly: Immunomodulatory activity in ovalbumin induced Brown Norway rat allergic rhinitis model assessed as reduction in BAL count at 30 mg/kg, po administered for 2 days and treated with ovalbumin after 1 hr post second dose. Format: functional, organism-based. Conditions: time 2.0 day. In short, it runs like this:
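Brown Norway rats were presensitized with ovalbumin, 0.020 mg ip daily for 14 days. They then received compound orally for 2 days (0.3–30 mg/kg range studied). Ovalbumin challenge came 1 h after the second dose. Eosinophil cell count in bronchoalveolar lavage was assessed 48 h later.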

Sequence of ATP-dependent translocase ABCB1 (P08183 whole entry): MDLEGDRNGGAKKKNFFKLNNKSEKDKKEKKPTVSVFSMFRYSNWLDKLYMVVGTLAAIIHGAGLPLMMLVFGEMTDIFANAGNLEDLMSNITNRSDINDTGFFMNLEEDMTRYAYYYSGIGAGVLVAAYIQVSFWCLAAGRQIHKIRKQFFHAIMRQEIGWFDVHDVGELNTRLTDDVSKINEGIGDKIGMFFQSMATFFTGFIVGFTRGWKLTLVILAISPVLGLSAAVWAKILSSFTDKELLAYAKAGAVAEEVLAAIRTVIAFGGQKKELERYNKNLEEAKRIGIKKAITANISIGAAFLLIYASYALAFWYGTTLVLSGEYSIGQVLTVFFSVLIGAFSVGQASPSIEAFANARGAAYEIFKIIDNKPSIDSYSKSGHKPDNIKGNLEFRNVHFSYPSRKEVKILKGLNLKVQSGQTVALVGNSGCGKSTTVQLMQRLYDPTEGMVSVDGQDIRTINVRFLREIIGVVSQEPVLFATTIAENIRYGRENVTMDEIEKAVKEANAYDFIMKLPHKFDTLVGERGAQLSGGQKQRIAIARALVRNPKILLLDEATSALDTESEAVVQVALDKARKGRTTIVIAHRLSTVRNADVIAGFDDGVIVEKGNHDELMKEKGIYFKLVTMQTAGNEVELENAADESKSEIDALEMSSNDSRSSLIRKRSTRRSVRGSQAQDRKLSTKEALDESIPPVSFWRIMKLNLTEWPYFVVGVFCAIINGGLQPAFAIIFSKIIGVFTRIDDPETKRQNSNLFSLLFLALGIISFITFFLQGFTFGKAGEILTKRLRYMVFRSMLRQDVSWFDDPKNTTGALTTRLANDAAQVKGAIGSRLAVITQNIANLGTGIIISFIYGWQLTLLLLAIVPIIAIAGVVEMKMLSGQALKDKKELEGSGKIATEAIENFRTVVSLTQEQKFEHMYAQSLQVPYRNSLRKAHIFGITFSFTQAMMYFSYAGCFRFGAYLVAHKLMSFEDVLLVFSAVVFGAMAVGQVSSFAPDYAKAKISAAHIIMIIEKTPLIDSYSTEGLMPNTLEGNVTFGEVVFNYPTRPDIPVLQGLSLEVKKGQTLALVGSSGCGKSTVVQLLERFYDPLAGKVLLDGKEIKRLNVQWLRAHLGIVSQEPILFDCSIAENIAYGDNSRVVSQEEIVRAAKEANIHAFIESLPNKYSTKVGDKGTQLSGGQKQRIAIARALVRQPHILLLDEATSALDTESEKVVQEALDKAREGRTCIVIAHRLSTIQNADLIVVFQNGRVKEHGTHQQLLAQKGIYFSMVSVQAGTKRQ
Sequence of Sodium channel protein type 5 subunit alpha (Q14524 whole entry, canonical isoform): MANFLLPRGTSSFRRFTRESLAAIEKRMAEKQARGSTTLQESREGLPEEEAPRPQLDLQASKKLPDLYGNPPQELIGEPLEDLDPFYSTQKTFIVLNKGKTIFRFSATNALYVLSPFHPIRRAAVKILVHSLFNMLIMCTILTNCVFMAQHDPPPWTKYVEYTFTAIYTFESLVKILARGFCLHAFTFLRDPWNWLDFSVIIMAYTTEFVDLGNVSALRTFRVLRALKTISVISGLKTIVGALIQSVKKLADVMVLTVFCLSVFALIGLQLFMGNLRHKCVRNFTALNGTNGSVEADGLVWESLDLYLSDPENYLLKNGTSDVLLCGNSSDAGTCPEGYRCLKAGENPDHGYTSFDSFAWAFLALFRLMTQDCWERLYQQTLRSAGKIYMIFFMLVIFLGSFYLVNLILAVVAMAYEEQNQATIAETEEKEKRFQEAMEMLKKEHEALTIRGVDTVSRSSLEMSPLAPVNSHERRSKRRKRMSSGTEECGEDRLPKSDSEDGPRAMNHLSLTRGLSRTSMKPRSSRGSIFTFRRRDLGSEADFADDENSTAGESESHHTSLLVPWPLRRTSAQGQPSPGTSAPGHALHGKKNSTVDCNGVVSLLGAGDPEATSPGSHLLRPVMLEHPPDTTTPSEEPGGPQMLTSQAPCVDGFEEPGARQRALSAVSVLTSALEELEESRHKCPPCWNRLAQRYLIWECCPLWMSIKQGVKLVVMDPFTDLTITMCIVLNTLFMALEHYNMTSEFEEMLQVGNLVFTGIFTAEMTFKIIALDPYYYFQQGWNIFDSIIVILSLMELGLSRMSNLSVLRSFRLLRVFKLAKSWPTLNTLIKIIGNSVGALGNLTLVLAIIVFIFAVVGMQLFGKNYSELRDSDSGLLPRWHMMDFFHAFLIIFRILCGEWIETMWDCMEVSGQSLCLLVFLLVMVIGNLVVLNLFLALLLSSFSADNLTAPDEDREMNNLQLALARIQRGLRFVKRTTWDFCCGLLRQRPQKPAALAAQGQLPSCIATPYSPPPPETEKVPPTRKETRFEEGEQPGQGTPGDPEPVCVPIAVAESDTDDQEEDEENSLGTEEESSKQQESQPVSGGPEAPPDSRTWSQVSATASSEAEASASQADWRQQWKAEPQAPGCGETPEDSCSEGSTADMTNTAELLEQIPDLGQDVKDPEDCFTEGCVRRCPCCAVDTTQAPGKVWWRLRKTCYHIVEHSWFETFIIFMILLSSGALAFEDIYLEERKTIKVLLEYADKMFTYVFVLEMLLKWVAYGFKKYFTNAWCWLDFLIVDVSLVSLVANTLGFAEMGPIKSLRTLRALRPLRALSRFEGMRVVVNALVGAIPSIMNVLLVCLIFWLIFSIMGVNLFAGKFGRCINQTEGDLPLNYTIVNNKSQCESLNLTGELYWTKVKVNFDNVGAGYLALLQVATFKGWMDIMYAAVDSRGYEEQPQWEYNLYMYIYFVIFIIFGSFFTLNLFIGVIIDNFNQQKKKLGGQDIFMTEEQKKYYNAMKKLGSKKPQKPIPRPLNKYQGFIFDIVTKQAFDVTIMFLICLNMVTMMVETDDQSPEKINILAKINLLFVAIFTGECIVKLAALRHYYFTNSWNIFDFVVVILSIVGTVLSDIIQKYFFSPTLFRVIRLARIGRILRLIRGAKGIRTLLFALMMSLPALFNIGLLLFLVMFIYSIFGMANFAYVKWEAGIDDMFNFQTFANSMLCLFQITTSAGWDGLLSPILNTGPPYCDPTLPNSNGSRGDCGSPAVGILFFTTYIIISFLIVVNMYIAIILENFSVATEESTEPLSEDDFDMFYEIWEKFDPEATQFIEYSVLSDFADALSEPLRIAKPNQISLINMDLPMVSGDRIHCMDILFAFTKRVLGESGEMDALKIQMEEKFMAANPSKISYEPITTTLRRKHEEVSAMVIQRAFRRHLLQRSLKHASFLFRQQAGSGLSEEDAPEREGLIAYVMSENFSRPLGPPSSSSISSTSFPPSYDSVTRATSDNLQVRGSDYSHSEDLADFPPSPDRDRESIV
Sequence of Cytochrome P450 3A4 (P08684 whole entry): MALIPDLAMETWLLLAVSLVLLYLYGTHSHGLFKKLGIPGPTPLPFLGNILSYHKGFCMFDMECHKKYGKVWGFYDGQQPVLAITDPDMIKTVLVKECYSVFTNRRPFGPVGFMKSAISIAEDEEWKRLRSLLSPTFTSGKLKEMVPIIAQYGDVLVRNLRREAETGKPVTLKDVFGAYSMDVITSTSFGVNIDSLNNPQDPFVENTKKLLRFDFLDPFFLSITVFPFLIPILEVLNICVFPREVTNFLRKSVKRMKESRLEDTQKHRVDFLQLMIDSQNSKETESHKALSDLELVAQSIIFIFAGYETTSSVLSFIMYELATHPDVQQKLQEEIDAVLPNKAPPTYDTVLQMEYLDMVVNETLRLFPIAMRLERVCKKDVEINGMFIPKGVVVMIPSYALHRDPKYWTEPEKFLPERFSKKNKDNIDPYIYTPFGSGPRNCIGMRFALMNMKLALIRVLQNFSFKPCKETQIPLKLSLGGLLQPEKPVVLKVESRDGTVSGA

In general, bioavailability refers to the share of a dose that reaches the circulation, judged against a reference dose that is usually intravenous. High values mean good availability, low ones poor availability. By IC50 is commonly meant the concentration that gives 50% inhibition. Lower therefore signals greater potency in that assay. By Vd is commonly meant a proportionality between amount in the body and measured concentration, not a real space. Low readings indicate little distribution into tissue, high ones wide distribution into tissue. The term half-life denotes the time needed for the level to fall by half in the phase considered. Low values mean fast loss, high ones slow loss. In the case of `CCn1c(-c2cnc(C)nc2)nc2c(N[C@H]3CCN(C(=O)C4CC4)C3)ncnc21`, the values for the bioavailability in data set [1] and in [9] were 55% and 95%, respectively. The half-inhibitory concentration (IC50) in data set [2] is above 50 µM; against Cytochrome P450 3A4, above 50 µM; in data set [10], 0.0025 µM; at Cytochrome P450 2B6 it was above 50 µM. For the same compound, the Activity entry in data set [3] was “Dose-Dependent Effect”. Moreover, the fraction unbound in data set [4] was 0.59; in data set [8] it was 0.18. Moreover, the “inhibition (INH)” value in data set [5] is “Not Active”. The Vd in [6] came to 0.2 L/kg. The figures for the Vdu in [7] and in data set [14] were 6.3 L/kg and 1.8 L/kg, respectively. The clearance came to 8.1 mL/min/kg in [11] and 45 mL/min/kg in data set [15]. Moreover, the CL in data set [12] is 64 mL/min/kg. The same compound had a half-life in data set [13] of 2.7 h. This compound also displayed a fCmin in data set [16] of 62 nM. For the same compound, in the data set with Rattus norvegicus, the result was Active.
